Calls of active or inactive are those of the source. The calls are words filed in the database; no cut-off is given here.
How the values were obtained:
[1] = test system: U-937; test: Induction of apoptosis in human U937 cells assessed as caspase 3 activation at 0.5 uM after 28 hrs by FACS analysis; type: functional, cell-based
How it was run: (§1)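 U937 cells were grown in supplemented RPMI at 200,000 cells/mL. Compounds in DMSO were given at 5 µM for 24 h or 30 h, or at 0.5 µM for 28 h. Apoptosis was analysed by FACS. Values are means of independent duplicates.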

[2] = test system: A549; test: Antiproliferative activity against human A549 cells after 48 hrs by MTT assay; type: functional, cell-based; settings: A549, 48 h
How it was run: (§2)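 Cells seeded at 4000/well; compounds (10 mg/mL DMSO stock, diluted in medium) added 24 h after seeding, in duplicate. Incubation 48 h at 37 °C, 5% CO2. MTT (20 µL of 5 mg/mL in PBS) then added for 4 h at 37 °C, and the signal read at 570 nm.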

[3] = species on record: Homo sapiens; test: Selectivity index, ratio of IC50 for human recombinant HDAC1 to IC50 for human recombinant HDAC4
How it was run: (§3)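 Purified recombinant HDAC1 or HDAC4 was incubated with acetylated-lysine Fluor de Lys substrate, with or without inhibitor. Developer was then added to give the fluorophore, and fluorescence was read. IC50 values are means of at least three experiments. SI is IC50(HDAC1)/IC50(HDAC4).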

[4] = test system: U-937; test: Increase in granulocytic differentiation in human U937 cells assessed as CD11c expression at 0.5 uM after 28 hrs by FACS analysis; type: functional, cell-based
How it was run: (§4)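 U937 cells were grown in RPMI with 10% FCS, 10 mM Hepes and 2 mM glutamine at 200,000 cells/mL. Compounds in DMSO were given for 30 h (5 µM) or 28 h (0.5 µM). Cells were stained for surface antigen for 30 min at 4 °C in the dark, washed, and resuspended in PBS with propidium iodide. PI-positive cells were excluded from the FACS analysis. Values are means of independent quadruplicates.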

[5] = target: Histone deacetylase 4 (Homo sapiens, UniProt P56524); test: Inhibition of human recombinant HDAC4 using Fluor de Lys as substrate by fluorimetric assay; how it was run: as §3
Sequence of Histone deacetylase 4 (P56524 whole entry): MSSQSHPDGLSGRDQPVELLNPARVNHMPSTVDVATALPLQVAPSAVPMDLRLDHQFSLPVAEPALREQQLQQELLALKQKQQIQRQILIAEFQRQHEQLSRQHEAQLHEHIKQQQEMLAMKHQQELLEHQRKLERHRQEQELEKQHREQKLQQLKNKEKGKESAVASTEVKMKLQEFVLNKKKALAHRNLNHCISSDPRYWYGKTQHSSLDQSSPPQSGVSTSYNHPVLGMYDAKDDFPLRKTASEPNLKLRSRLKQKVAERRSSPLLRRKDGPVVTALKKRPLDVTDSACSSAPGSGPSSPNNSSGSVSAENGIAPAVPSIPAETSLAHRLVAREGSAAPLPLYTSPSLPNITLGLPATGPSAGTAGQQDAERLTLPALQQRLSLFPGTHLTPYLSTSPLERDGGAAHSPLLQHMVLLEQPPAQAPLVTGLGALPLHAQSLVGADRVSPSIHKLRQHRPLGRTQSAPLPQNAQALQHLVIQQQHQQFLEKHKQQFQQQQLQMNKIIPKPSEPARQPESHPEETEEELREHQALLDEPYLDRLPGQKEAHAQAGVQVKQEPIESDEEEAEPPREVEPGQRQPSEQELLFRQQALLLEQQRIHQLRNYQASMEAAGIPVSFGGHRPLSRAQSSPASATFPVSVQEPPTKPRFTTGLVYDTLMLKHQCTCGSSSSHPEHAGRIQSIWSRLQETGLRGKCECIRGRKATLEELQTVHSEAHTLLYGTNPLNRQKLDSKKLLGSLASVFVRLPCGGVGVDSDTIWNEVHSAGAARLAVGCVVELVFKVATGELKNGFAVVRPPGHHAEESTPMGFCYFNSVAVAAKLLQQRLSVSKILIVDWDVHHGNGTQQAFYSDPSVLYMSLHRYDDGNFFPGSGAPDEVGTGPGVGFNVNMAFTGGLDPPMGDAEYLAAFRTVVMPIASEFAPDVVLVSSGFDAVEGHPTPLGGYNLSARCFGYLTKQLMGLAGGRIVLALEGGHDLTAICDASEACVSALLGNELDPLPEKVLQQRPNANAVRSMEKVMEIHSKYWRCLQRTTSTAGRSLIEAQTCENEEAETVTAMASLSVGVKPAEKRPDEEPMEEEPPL

[6] = target: Histone deacetylase; test: Inhibition of human recombinant HDAC by fluorimetric assay; type: protein assay
[7] = test system: HepG2; test: Antiproliferative activity against human HepG2 cells after 48 hrs by MTT assay; type: functional, cell-based; settings: HepG2, 48 h; how it was run: as §2
[8] = test system: PC-3; test: Antiproliferative activity against human PC3 cells after 48 hrs by MTT assay; type: functional, cell-based; settings: PC-3, 48 h; how it was run: as §2
[9] = target: Histone deacetylase 1 (Homo sapiens, UniProt Q13547); test: Inhibition of human recombinant HDAC1 using Fluor de Lys as substrate by fluorimetric assay; how it was run: as §3
Sequence of Histone deacetylase 1 (Q13547 whole entry): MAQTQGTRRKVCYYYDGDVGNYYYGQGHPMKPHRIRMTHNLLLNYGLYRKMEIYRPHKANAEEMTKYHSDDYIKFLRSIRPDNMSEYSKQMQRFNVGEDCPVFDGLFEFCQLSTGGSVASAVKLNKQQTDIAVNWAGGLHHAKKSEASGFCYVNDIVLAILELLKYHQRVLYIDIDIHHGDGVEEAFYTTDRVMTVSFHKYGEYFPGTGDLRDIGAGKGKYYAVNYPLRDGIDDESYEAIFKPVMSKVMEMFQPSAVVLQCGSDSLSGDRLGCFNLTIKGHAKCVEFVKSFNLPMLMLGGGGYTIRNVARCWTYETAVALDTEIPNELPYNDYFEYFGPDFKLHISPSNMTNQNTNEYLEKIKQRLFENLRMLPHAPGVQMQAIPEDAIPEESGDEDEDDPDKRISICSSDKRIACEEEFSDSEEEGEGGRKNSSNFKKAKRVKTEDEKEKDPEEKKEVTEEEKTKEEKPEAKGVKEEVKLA

[10] = test system: Zea mays; test: Selectivity for maize histone deacetylase 1A over maize histone deacetylase 1B
[11] = test system: Plasma; test: Stability in rat plasma at 25 ug/ml; type: ADME, cell-free
How it was run: (§5)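 Compounds were dissolved in blank rat plasma (1 mg/mL stock) and serially diluted with plasma. Samples were incubated at 37 °C and sampled at several times. Proteins were precipitated with two volumes of acetonitrile and spun at 16,000 rpm for 5 min, and the supernatant was analysed by HPLC.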

[12] = test system: U-937; test: Cell cycle arrest in human U937 cells assessed as accumulation at S phase at 5 uM after 24 hrs by flow cytometry; type: functional, cell-based
How it was run: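 U937 cells were grown in RPMI with 10% FCS, penicillin/streptomycin, amphotericin-B, 10 mM Hepes and 2 mM glutamine, and held at 200,000 cells/mL. Cells were treated 24 h with compounds in DMSO. 2.5×10^5 cells were resuspended in hypotonic buffer (0.1% Triton X-100, 0.1% sodium citrate, 50 µg/mL PI, RNase A) for 30 min in the dark, then analysed by flow cytometry. Values are means of independent duplicates.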

[13] = test system: Plasma; test: Stability in rat plasma at 100 ug/ml; type: ADME, cell-free; how it was run: as §5
[14] = test system: HCT-116; test: Antiproliferative activity against human HCT116 cells after 48 hrs by MTT assay; type: functional, cell-based; settings: HCT-116, 48 h; how it was run: as §2
[15] = test system: U-937; test: Induction of p21waf1/CIP1 expression in human U937 cells after 24 hrs by Western blot analysis; type: functional, cell-based
How it was run: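 U937 cells were treated for 24 h. Total protein extracts (50 µg) were run on a 15% polyacrylamide gel and blotted for p21 (1:500), with tubulin as the loading control.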

[16] = target: T1, Protein deacetylase HDAC6 (Homo sapiens) (UniProt Q9UBN7); test: Inhibition of HDAC6 in human U937 cells assessed as induction of alpha-tubulin acetylation after 24 hrs by Western blot analysis; type: cell-based; settings: U-937
T1 sequence (whole entry): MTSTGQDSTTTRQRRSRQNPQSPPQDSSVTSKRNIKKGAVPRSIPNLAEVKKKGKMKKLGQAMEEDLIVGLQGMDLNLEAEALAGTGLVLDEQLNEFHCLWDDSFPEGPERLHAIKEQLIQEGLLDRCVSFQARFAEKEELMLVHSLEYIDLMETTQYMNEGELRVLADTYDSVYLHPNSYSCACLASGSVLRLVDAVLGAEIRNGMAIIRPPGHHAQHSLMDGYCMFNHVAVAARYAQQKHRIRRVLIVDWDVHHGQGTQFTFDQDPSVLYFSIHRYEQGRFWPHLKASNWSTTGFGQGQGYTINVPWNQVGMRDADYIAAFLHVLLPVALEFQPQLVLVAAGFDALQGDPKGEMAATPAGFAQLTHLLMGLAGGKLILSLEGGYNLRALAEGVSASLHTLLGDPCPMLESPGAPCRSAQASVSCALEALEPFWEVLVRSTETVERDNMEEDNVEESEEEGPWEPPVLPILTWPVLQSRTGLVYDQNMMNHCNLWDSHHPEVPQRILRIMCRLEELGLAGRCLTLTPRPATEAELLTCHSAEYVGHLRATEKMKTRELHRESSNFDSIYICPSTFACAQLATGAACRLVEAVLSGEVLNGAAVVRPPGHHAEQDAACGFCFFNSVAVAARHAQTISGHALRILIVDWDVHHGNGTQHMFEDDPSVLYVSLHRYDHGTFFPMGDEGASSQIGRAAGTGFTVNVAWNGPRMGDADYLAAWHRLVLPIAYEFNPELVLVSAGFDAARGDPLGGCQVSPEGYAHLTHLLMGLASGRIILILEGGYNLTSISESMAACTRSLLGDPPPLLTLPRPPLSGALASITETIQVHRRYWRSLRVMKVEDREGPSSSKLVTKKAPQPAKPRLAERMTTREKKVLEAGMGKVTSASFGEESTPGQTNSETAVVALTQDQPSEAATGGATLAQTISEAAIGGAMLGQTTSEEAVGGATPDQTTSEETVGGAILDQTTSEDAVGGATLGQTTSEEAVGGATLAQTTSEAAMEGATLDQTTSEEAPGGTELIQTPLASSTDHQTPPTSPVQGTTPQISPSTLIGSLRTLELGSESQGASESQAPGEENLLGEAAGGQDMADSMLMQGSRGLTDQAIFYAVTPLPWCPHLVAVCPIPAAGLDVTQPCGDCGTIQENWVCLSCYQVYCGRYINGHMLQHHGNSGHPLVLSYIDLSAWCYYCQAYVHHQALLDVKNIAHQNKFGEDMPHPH
How it was run: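 U937 cells were treated for 24 h. Total protein extract (50 µg) was run on a 10% polyacrylamide gel and blotted for acetylated α-tubulin (1:500), with total ERK as the loading control.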

[17] = Inhibition of HDAC
[18] = test system: U-937; test: Induction of apoptosis in human U937 cells assessed as caspase 3 activation at 5 uM after 30 hrs by FACS analysis; type: functional, cell-based; how it was run: as §1
[19] = test system: U-937; test: Induction of monocytic differentiation in human U937 cells assessed as CD14 expression at 5 uM after 30 hrs by FACS analysis; type: functional, cell-based; how it was run: as §4
[20] = test system: U-937; test: Increase in granulocytic differentiation in human U937 cells assessed as CD11c expression at 5 uM after 30 hrs by FACS analysis; type: functional, cell-based; how it was run: as §4

Structure (SMILES)	IC50 [2]	Ratio IC50 [3]	IC50 [5]	IC50 [6]	IC50 [7]	IC50 [8]	IC50 [9]	Selectivity ratio [10]	Stability [11]	Stability [13]	IC50 [14]	Activity [16]	IC50 [17]	Activity [1]	Activity [4]	Activity [12]	Activity [15]	Activity [18]	Activity [19]	Activity [20]
COc1cc(/C=C/c2ccc(C(=O)NO)o2)ccc1OCc1ccccc1	50.3 µM	1.3	10.2 µM	1.89 µM	30.9 µM	1.2 µM	13.4 µM	–	–	–	–	–	–	Active	Active	–	–	–	–	–
Cn1cc(/C=C/C(=O)c2cccc(F)c2)cc1/C=C/C(=O)NO	–	–	–	–	–	–	–	176	–	–	–	–	–	–	–	–	–	–	–	–
O=C(/C=C/c1ccc(/C=C/C(=O)c2ccccc2)o1)NO	20.2 µM	0.5	22.8 µM	–	12.1 µM	13.3 µM	11.5 µM	–	Stable	Stable	2.89 µM	Active	–	–	–	Active	Active	–	–	–

Continued, in another order:

IC50 [2]	Ratio IC50 [3]	IC50 [5]	IC50 [6]	IC50 [7]	IC50 [8]	IC50 [9]	Selectivity ratio [10]	Stability [11]	Stability [13]	IC50 [14]	Activity [16]	IC50 [17]	Structure (SMILES)	Activity [1]	Activity [4]	Activity [12]	Activity [15]	Activity [18]	Activity [19]	Activity [20]
–	–	–	–	–	–	–	–	–	–	–	–	1.8 µM	O=C(/C=C/C=C/C=C/c1ccccc1)NO	–	–	–	–	–	–	–
32.5 µM	1.04	47.2 µM	–	12.8 µM	40.4 µM	49.1 µM	–	Stable	Stable	2.49 µM	–	–	O=C(NO)c1ccc(/C=C/c2ccccc2)o1	–	–	–	–	Active	inactive	Active

— ChEMBL document CHEMBL1139422, “Design, synthesis and biological evaluation of novel compounds with conjugated structure as anti-tumor agents” (Bioorg Med Chem, 2008)
